# PP5 inh: blocks human protein phosphatase 5 activity | purified PP5c, OMFP substrate fluorescence | inhibition, % at 6.7 µM | 0.18% of 320,000 active | AID 1987;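 active means inhibition above the campaign's mean inhibition across all tested compounds plus 3 SD, cut at about 9.5% in these data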
# HTR2A ag: agonists of mouse serotonin 5-HT2A receptor (HTR2A). 0.66% of 360,000 active. P35363. CHO-K1 mHTR2A beta-arrestin complementation, luminescence; percent of 30 µM serotonin response. activation, % at 7.6 µM;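 active means activation above a run cutoff, the mean activation of all tested compounds plus 3 SD, cut at about 14% in these data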
# Target sequence (P35363 whole entry, looked up): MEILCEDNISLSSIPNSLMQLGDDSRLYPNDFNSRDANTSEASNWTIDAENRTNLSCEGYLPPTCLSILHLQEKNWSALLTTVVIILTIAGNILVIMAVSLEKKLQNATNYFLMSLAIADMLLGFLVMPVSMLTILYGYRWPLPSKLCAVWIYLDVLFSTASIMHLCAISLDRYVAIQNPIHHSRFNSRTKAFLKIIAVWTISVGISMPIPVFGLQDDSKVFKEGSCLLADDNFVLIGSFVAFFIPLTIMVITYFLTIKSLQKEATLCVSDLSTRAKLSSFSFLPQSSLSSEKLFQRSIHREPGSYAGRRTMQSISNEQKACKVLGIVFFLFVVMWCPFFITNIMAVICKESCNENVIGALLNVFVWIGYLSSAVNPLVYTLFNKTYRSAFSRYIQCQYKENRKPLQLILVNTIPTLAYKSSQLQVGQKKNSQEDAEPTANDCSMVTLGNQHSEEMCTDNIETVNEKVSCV
# JMJD2C inh: inhibitors of human GASC-1 (JMJD2C) demethylase; GST-JMJD2C(1-420) H3K9me3 demethylation, DELFIA europium; inhibition, % at 2.35 µM; 0.069% of 330,000 active;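 active means more than half of a compound's replicate wells show inhibition beyond 50%, single wells judged on their own value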;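 further: signal counts dimethyl H3K9 product captured on neutravidin plate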
# T cell HTS: modulates CD8 T cell binding to vesicles | 0.068% of 330,000 active | AID 2052 | response (vesicle binding), % at 7 µM | 2C CD8+ T cell-vesicle binding, flow cytometry; stronger effect = lower value;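 active means response, share of CD8 T cells binding vesicles, and their 90th percentile fluorescence all below set limits, cut at about 80% in these data, passing the limit was not always enough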;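 further: values below 100% mean blocked vesicle binding to the CD8+ T cells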
#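 Material: 2C TCR transgenic mouse naive CD8+ T cells, MACS-purified. Also added: QL9-charged Drosophila Ld/ICAM-1/B7-1 vesicles. Timing: binding 1.5 h at 37 °C. Measured by: high-throughput flow cytometry with anti-B7-1 and anti-CD8 staining. Read-out: percent CD8+ FL2 mean versus row control. Controls: Unloaded micro-vesicles (low), QL9 vesicles with 0.7% DMSO (high).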
# PP1 inh: counter-screen for PP5 inhibitors: inhibitors of human PP1-alpha | P62136 | purified PP1alpha, OMFP fluorescence | inhibition, % at 6.7 µM | 0.9% of 320,000 active | AID 2235;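 active means inhibition above the mean inhibition of all tested compounds plus 3 SD, computed separately for each screening campaign, cut at about 15% in these data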
# PP1 inh confirm: human PP1 phosphatase inhibition, confirmation; inhibition, % at 6.7 µM; shares compounds with PP1 inh; purified PP1alpha, OMFP substrate fluorescence; 52% of 1,900 active;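 active means mean PP1 inhibition above a set limit taken from the earlier primary screen, cut at about 15% in these data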
# PP5 inh counter: counter-screen for PP1 inhibitors: human PP5 phosphatase inhibition; shares compounds with PP1 inh; purified PP5c, OMFP fluorescence; inhibition, % at 6.7 µM; 4% of 1,900 active;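 active means mean PP5 inhibition over triplicate wells above about 9.5% taken from the earlier PP1 screen, limit read from the data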
# A number is an active result; n = inactive; x = not tested or not shown. In the library only some 1.7% were active in any assay of this set; here they are far more common.
SMILES,PP5 inh,HTR2A ag,JMJD2C inh,T cell HTS,PP1 inh,PP1 inh confirm,PP5 inh counter
O=C(N/N=C/c1ccc(-c2ccc(S(=O)(=O)Nc3ncccn3)cc2)o1)c1cc2ccccc2cc1O,n,n,n,n,21,16,n
Clc1ccc(SCc2cc(N3CCOCC3)nc(-c3ccccn3)n2)cc1,n,n,n,n,24,32,n
COc1cc(N)ccc1NC(=O)c1cc2ccccc2o1,n,n,n,n,n,x,x
COc1nc(-c2ccccc2)ccc1-c1noc(COc2ccccc2)n1,n,n,n,n,19.4,n,n
CCc1ccc(N=C2NC(=O)/C(=C/c3cc(OC)c(OC)c(OC)c3)S2)cc1,n,n,n,n,n,x,x
O=C1C2C3C=CC(C3)C2C(=O)N1c1ccc(N2CCN(c3ccccn3)CC2)c([N+](=O)[O-])c1 (configuration not stated),n,n,n,n,n,x,x
COc1ccc2[nH]c3c(c2c1)CCn1c-3nc2ccccc2c1=O,n,n,n,n,26,22,n
Cc1nnc2sc(-c3ccc(NC(=O)CSc4ccc(Cl)cc4)cc3)nn12,n,n,n,n,18,n,n
CCC(=O)NC(c1ccc(C)cc1)c1cc([N+](=O)[O-])c2cccnc2c1O (configuration not stated),n,n,n,n,39.4,n,12.2
COC(=O)c1ccc(CN2CCC(Oc3cccc(C(=O)N4CCOCC4)c3)CC2)cc1,n,n,n,n,n,x,x
Cc1ccc(C2=NN(C(=O)CCC(=O)O)C(c3cn(-c4ccccc4)nc3-c3ccc(C)cc3)C2)cc1 (configuration not stated),n,n,n,n,20,23,n
O=C(O)c1cc(-c2cccs2)nn1-c1ccc(F)cc1,n,n,n,n,19,18,n
COc1ccc(/C=N/Nc2cc(C)nc(-n3nc(C)cc3C)n2)cc1,n,n,n,n,39,50,n
CN(C)CCCNC(=O)C(=O)NCC1CCCO1 (configuration not stated),n,n,n,n,n,x,x
CCSc1nc2c(cnn2-c2ccc(C)cc2)c(=O)[nH]1,n,n,n,n,21.6,n,n
COc1ccc(Cc2nnc(NC(=O)Nc3ccc(F)cc3)s2)cc1,n,n,n,n,22,n,n
COc1ccc(-n2ncc3c(=O)n(CC(=O)NC(C)C)cnc32)cc1,n,n,n,n,n,x,x
CCCCSc1nc(C)cc(SCC(=O)N/N=C/c2cccc(OC)c2O)n1,n,n,n,n,21,n,n
Cc1ccc(NC(=O)Nc2nnc(-c3ccncc3)s2)cc1C,n,n,n,n,25.4,29.1,n
Cc1ccc(Nc2c(-c3ccc(N4CCOCC4)cc3)nc3cnccn23)cc1,n,n,n,n,63,n,n
C/C(=N\NC(=O)c1ccc(Cn2cc(Br)cn2)o1)c1ccc(NC(=O)c2ccoc2C)cc1,x,n,n,x,x,x,x
CCC(=O)Nc1ccc(C(=O)COC(=O)c2nc3nccc(C)n3n2)cc1,n,n,n,n,20,n,n
Cc1cc2nc(NC(=O)C3(C)CCN3C(=O)C(C)C)[nH]c2cc1C (configuration not stated),x,n,x,x,x,x,x
CNc1nc(NCc2ccccc2)c2ccccc2n1,n,n,n,n,n,x,x
COc1ccc(/C=C2\CN(Cc3ccccc3)C/C(=C\c3ccc(OC)cc3)C2=O)cc1,n,n,n,n,n,x,x
SMILES,PP5 inh,HTR2A ag,JMJD2C inh,T cell HTS,PP1 inh,PP1 inh confirm,PP5 inh counter
CC1CCCC(NC(=O)CSc2ncccn2)C1C (configuration not stated),n,n,n,n,n,x,x
O=C(O)CN1C(=O)/C(=C\c2cc(Br)ccc2OCc2ccccc2Cl)SC1=S,n,n,n,n,n,x,x
COc1cc(/C=C/C(=O)OCC(=O)NCc2ccccc2OC)ccc1O,n,n,n,n,n,x,x
CCCCCCSc1cc(-c2nc3ccc(C)cn3c2NCc2ccccc2)ccc1OC,n,n,n,n,21,n,n
CCOC(=O)Cc1cc(=O)n2[nH]c(-c3ccccc3)c(-c3ccccc3)c2n1,n,n,n,n,39,40,n
O=C(Nc1ccc(Nc2ccncc2)cc1)c1ccc(Nc2ccnc3ccc([N+](=O)[O-])cc23)cc1[N+](=O)[O-],n,n,n,n,41,n,n
Cc1ccc(C)c(CSc2ccc3nnc(-c4ccccn4)n3n2)c1,n,n,n,n,22,n,n
CC(C)c1ccc(OCc2ccc(C(=O)N3CCCC3)o2)cc1,n,n,n,n,n,x,x
Cc1ccc(Nc2c(-c3ccccn3)nc3cccc(C)n23)cc1,n,n,n,n,40,50,n
Cc1cccc(N2C(=O)C(O)=C(C(=O)c3cccs3)C2c2ccc(C(C)C)cc2)n1 (configuration not stated),n,n,n,n,23,19,n
O=C(CSc1ccccc1)NCc1ccccn1,n,n,n,n,n,x,x
CCCCNC(=O)C1C(c2ccc(C(F)(F)F)cc2)=Nc2ccccc2N1C(=O)c1ccc2nc(C)[nH]c2c1 (configuration not stated),x,n,x,x,x,x,x
O=C(N/N=C/c1ccncc1)c1ccc(NC(=O)c2cccc(Cl)c2)cc1,n,n,n,n,n,x,x
Cc1cc(SCC(=O)N/N=C/c2ccc(O)c(O)c2O)c(C)cc1Br,n,n,n,n,35,33,n
COc1ccccc1NC(c1cccnc1)c1ccc2cccnc2c1O (configuration not stated),n,n,n,n,18,19,n
CCOc1ccccc1NC(=O)C1C2CCC(O2)C1C(=O)O (configuration not stated),76.7,n,n,n,77.0,16.4,31.4
COCC[N+]1(C)CCCCC1,n,n,n,n,n,x,x
COC(=O)c1ccc(NC(=O)CN2CCC(NC(=O)c3ccccc3F)CC2)cc1,x,n,x,x,x,x,x
O=C(CSc1nc2ccc(Nc3nc(N4CCCC4)nc(N4CCCC4)n3)cc2s1)NCc1ccco1,n,n,n,n,19,n,n
CCN(CC)S(=O)(=O)c1cc(NC(=O)C(C)N2CCN(c3ccccn3)CC2)ccc1C (configuration not stated),n,n,n,n,n,x,x
Cc1cc(C)n2nc(C(=O)N/N=C/c3cccc(Cl)c3)nc2n1,n,n,n,n,18,n,n
CN=c1c([N+](=O)[O-])nn(-c2ccc3c(c2)OCCO3)n1O,n,n,n,n,n,x,x
CCC(=O)N1N=C(c2c(-c3ccccc3)c3cc(Cl)ccc3[nH]c2=O)CC1c1ccco1 (configuration not stated),n,n,n,n,27,n,n
CCOC(=O)c1sc(-c2cccc(C(F)(F)F)c2)nc1O,n,n,n,n,18,17,n

# Compound activity from PubChem BioAssay.
